The results in this text go back to PubChem BioAssay.

Usually inhibition stands for the drop in the measured response relative to a control, in per cent.

Activity calls are given as the source filed them.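 Rule for the calls, unless noted: active = visual image review flags a hit and inhibition of aggregation exceeds 20%; inconclusive = visual hit but inhibition at or below 20%; inactive = no hit on visual image review.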

Test [1] can be described thus: inhibitors of TNFa-induced NFkB p65 translocation, primary screen, imaging, HUVEC, MLSMR starter and 10KST1 sets (AID 438;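 active = inhibition above 20% together with a positive visual image hit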;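 note: compound added about 3h40 before a 20 min TNFalpha stimulation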;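 for inhibition: signal is the nuclear over cytoplasmic p65 intensity ratio per well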). As to conditions: HUVEC TNFa-induced p65 nuclear translocation; cell count: measured here: nuclei count (cytotoxicity indicator), at 2.08 µM; inhibition: at 2 µM, stronger effect = higher value, 0% TNFa-plus-vehicle, 100% no-TNFa wells.
Test [2] can be described thus: reduction of polyQ htt aggregates in cells – imaging, exon1htt(103Q)mCFP cells, high-content imaging, primary screen (AID 483).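 For nuclei count: percent of the per-plate median nuclei count of sample wells.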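 Note: compound exposure lasted 3 days before fixation.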 As to conditions: exon1htt(103Q)mCFP cell line, aggregate imaging, at 2 µM; inhibition of aggregation: stronger effect = higher value; nuclei count: measured here: cell count, toxicity.
Test [3] can be described thus: endothelial E-selectin expression blockers – imaging, HUVEC, immunofluorescence, MLSMR starter and 10KST1 sets, primary screen (AID 487;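 active = visually confirmed hit in the image check and inhibition above 20%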;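 for inhibition: signal is fraction of cell area covered by stained E-selectin grains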;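 for nuclei count: 100% = median nuclei count of all wells on the same plate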). The following applies: HUVEC TNFalpha-induced E-selectin immunofluorescence imaging, at 2 µM; inhibition: stronger effect = higher value; nuclei count: measured here: cell number, toxicity.
The target in test [4] is Voltage-gated potassium channel subunit beta-2 (Rattus norvegicus) (UniProt P62483). The test can be described thus: inhibitors of rat Kvbeta2 reductase activity – biochemical, NADPH fluorescence, primary screen (AID 622;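 active = fluorescence slope higher than the sample average by over 3 SD, cut at about -0.22 in these data, passing the limit was not always enough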;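 note: slope of raw intensity against log time taken from 70 to 1610 s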). The following applies: recombinant KvBeta, 4-cyanobenzaldehyde reduction, at 10 µM, stronger effect = higher value.
Sequence of Voltage-gated potassium channel subunit beta-2 (Rattus norvegicus) (P62483 whole entry, looked up): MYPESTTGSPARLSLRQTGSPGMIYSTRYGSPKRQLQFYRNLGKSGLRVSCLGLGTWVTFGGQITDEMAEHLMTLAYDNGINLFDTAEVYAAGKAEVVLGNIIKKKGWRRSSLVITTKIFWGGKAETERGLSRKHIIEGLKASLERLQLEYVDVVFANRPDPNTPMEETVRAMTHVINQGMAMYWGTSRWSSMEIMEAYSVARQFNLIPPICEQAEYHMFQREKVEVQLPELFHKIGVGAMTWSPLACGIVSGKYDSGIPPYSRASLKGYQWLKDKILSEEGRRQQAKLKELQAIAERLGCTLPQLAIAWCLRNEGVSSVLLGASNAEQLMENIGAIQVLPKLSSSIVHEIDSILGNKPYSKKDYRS
For test [5] the target is unchanged. The test can be described thus: enhancers of rat Kvbeta2 NADPH turnover – biochemical, NADPH fluorescence, primary screen (AID 623;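 active = NADPH fluorescence slope more negative than the mean of all samples by about 3 SD, 99.7% confidence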;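 note: fluorescence intensity change per second fitted from 20 to 320 s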). The following applies: Recombinant KvBeta, NADPH fluorescence decrease slope, 10 min; at 10 µM; stronger effect = lower value.
For test [6], the target named is Muscarinic acetylcholine receptor M4 (Homo sapiens) (UniProt P08173). Briefly: M4-linked GIRK flux change, two-sided – cell-based, HEK293 M4/GIRK, thallium flux, BTC-AM, M4 allosteric agonist project, primary screen (AID 625;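 active = fluorescence slope after compound addition differing from the mean of all tested samples at 99.7% confidence, mostly higher but some lower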;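 note: thallium influx through GIRK channels coupled to M4 in HEK293 cells with BTC-AM dye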). As to conditions: at 10 µM, actives lie on both sides. The gist of the method: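 Material: M4/GIRK1/GIRK2 stable HEK293 cell line. Medium: pH 7.3 thallium assay buffer. Dosing: single compound concentration, 10 µM final. Schedule: 1 h dye loading, 2 min kinetic read. Measured by: kinetic fluorescence with BTC-AM dye. Read-out: post-addition slope, 15–24 s, of baseline-normalized fluorescence. Benchmarks: carbachol and DMSO controls.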
Sequence of Muscarinic acetylcholine receptor M4 (Homo sapiens) (P08173 whole entry, looked up): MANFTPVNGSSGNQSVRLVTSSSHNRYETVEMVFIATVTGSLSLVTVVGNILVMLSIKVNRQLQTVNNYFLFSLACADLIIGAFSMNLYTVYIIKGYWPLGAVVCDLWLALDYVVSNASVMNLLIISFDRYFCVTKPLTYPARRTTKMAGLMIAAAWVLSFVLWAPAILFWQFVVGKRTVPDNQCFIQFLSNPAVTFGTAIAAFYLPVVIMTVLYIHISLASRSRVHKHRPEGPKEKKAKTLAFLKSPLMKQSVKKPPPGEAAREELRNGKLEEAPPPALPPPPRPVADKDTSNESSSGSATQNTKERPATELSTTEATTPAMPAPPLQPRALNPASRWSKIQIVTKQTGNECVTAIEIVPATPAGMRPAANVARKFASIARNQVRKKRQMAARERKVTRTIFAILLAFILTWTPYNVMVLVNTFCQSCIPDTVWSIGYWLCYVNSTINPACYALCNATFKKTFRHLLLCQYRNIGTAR

The nature of test [7]: blockers of RIG-like receptor reporter activation – cell-based, Sendai virus stimulus, luciferase, 10K MLSCN set, TLR/RLR signaling modifier project, primary screen (AID 602276;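 active = inhibition at or above 50% at 10 µM; inactive = inhibition below 50%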;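 note: firefly luciferase from ISG56 promoter only with Renilla not read in this screen; 0% = Sendai virus plus DMSO and 100% = medium plus DMSO without virus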). The following applies: HEK293 RL24 IRF3 luciferase reporter, at 10 µM, stronger effect = higher value. On the technique in general: A reporter such as luciferase makes a cellular process visible.
Test [8] is described as follows: TLR3 IRF3 reporter activation blockers – cell-based, poly I:C stimulus, luciferase, 10K MLSCN set, primary screen (AID 602277;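 active = inhibition of the reporter signal at or above 50%; inactive = inhibition below 50%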). As to conditions: HEK293-TLR3 RL24 IRF3 luciferase reporter, at 10 µM, stronger effect = higher value.

For the compound `CC(=O)Nc1ccc(NC(=O)c2ccccc2N(C)S(C)(=O)=O)cc1`, the cell count in test [1] was found to be 408. Further, the inhibition in test [1] was 0.5% (inactive); in test [3] it was -46.3% (inactive); in test [7], 11.7% (inactive); in test [8], 10.8% (inactive). Moreover, the inhibition of aggregation in test [2] was -2.3% (inactive). The results for the nuclei count in test [2] and in test [3] were 111% and 94.4%, respectively. Also, the figures for the fluorescence slope in test [4] and in test [6] were -0.462 (inactive) and 0.00563 (inactive), respectively. In addition, in test [5], the NADPH fluorescence slope is -5.4e-05 (inactive).

Turning to `CCn1nccc1C(=O)Nc1nccs1`, the cell count in test [1] worked out at 392. For the same compound, the inhibition is -0.5% (inactive) in test [1], -45.2% (inactive) in test [3], 16.4% (inactive) in test [7] and 9.69% (inactive) in test [8]. For the same compound, in test [2], the inhibition of aggregation is -32.5% (inactive). The nuclei count worked out at 108% in test [2] and 103% in test [3]. Besides, the fluorescence slope in test [4] was -0.456 (inactive); in test [6] it was 0.00538 (inactive). Further, the NADPH fluorescence slope in test [5] was -4.4e-05 (inactive).

With `Cn1c(=O)c2c(nc(SCCCO)n2Cc2ccccc2Cl)n(C)c1=O`, in test [1], the cell count was found to be 531. In addition, the inhibition in test [1] was 7.2% (inactive); in test [3], 41% (inactive); in test [7] it was 7.16% (inactive); in test [8] it was 22.9% (inactive). Besides, the inhibition of aggregation in test [2] is -0.4% (inactive). For the same compound, the nuclei count in test [2] is 96%; in test [3], 92.6%. Further, the fluorescence slope in test [4] is -0.424 (inactive); in test [6], 0.00759 (inactive). The NADPH fluorescence slope in test [5] was 3e-05 (inactive).

For the compound `N#Cc1c(-c2ccccc2)nc(SCc2nc(N)nc(N3CCCCC3)n2)[nH]c1=O`, the cell count in test [1] is 401. Moreover, the inhibition in test [1] was -14% (inactive); in test [3], -20.8% (inactive); in test [7], 14.8% (inactive); in test [8], -10.4% (inactive). The inhibition of aggregation in test [2] was 13% (inactive). Further, the nuclei count in test [2] came out at 85.3%; in test [3] it was 97.8%. For the same compound, the values for the fluorescence slope in test [4] and in test [6] were -0.442 (inactive) and 0.00582 (inactive), respectively. Moreover, the NADPH fluorescence slope in test [5] is 0.000117 (inactive).

Turning to `CCCCN(CCCC)C(=O)CN(C)S(=O)(=O)c1ccc2c(c1)n(C)c(=O)c(=O)n2C`, the cell count in test [1] came to 354. The inhibition in test [1] was -5.1% (inactive); in test [3], -75.3% (inactive); in test [7] it was 11.1% (inactive); in test [8] it was 22.5% (inactive). Also, the inhibition of aggregation in test [2] was -10.5% (inactive). Besides, the nuclei count in test [2] was 88.3%; in test [3], 121%. Also, the fluorescence slope was -0.466 (inactive) in test [4] and 0.00642 (inactive) in test [6]. For the same compound, in test [5], the NADPH fluorescence slope is -4.4e-06 (inactive).

Regarding `Cc1csc2nc(CSc3nc4ccccc4o3)c(Br)n12`, the cell count in test [1] worked out at 573. Also, the inhibition was -14.8% (inactive) in test [1], -1.4% (inactive) in test [3], -40% (inactive) in test [7] and -122% (inactive) in test [8]. In addition, the inhibition of aggregation in test [2] was -9.5% (inactive). Further, the nuclei count in test [2] is 98.3%; in test [3], 125%. Besides, the fluorescence slope was -0.536 (inactive) in test [4] and 0.00576 (inactive) in test [6]. The NADPH fluorescence slope in test [5] is 0.000171 (inactive).

Consider `CCS(=O)(=O)Nc1ccc(C(=O)CC2(O)C(=O)Nc3ccccc32)cc1` (centres undefined), for which the cell count in test [1] was 602. Moreover, the inhibition in test [1] was -11.9% (inactive); in test [3], 11.8% (inactive); in test [7], 14.3% (inactive); in test [8], 18.7% (inactive). In test [2], the inhibition of aggregation was -19.6% (inactive). The values for the nuclei count in test [2] and in test [3] were 110% and 107%, respectively. For the same compound, the fluorescence slope is -0.521 (inactive) in test [4] and 0.00663 (inactive) in test [6]. Moreover, the NADPH fluorescence slope in test [5] was 0.000137 (inactive).

Consider `NCC(O)COc1ccc2c(c1)OCO2` (centres undefined), for which the cell count in test [1] was determined as 378. Further, the inhibition in test [1] was -7% (inactive); in test [3], -61.9% (inactive); in test [7] it was -1.42% (inactive); in test [8], 3.66% (inactive). Besides, in test [2], the inhibition of aggregation is -7.4% (inactive). Besides, the nuclei count came to 99.3% in test [2] and 103% in test [3]. Further, the fluorescence slope in test [4] is -0.551 (inactive); in test [6] it was 0.00335 (inactive). Further, in test [5], the NADPH fluorescence slope is -0.000108 (inactive).

Take `N#Cc1cnc2sc3ccccc3n2c1=N`: the cell count in test [1] was determined as 332. For the same compound, the inhibition was -12.6% (inactive) in test [1], -14.8% (inactive) in test [3], -9.74% (inactive) in test [7] and -37.6% (inactive) in test [8]. In test [2], the inhibition of aggregation is 5.1% (inactive). The nuclei count worked out at 119% in test [2] and 106% in test [3]. The fluorescence slope in test [4] is -0.554 (inactive); in test [6], 0.00378 (inactive). The NADPH fluorescence slope in test [5] was 7.2e-06 (inactive).

Turning to `Cn1c(Cc2csc(N)n2)nnc1SCC(=O)NCc1ccccc1`, in test [1], the cell count amounted to 447. Also, the inhibition in test [1] was 7.3% (inactive); in test [3] it was -12.6% (inactive); in test [7], -2.1% (inactive); in test [8], 13.3% (inactive). Further, the inhibition of aggregation in test [2] was 9.5% (inactive). Further, the nuclei count in test [2] came to 95.3%; in test [3] it was 118%. For the same compound, the fluorescence slope in test [4] was -0.58 (inactive); in test [6], 0.00622 (inactive). Further, the NADPH fluorescence slope in test [5] is -9.4e-06 (inactive).

`COc1ccc(-c2cc(C(=O)Nc3ccc(C)cc3)no2)cc1`: in test [1], the cell count was 320. For the same compound, the inhibition in test [1] was -6.5% (inactive); in test [3], -9.7% (inactive); in test [7], -20.2% (inactive); in test [8] it was -32.3% (inactive). Also, the inhibition of aggregation in test [2] is -11.2% (inactive). For the same compound, the nuclei count in test [2] was 108%; in test [3] it was 103%. The fluorescence slope in test [4] was -0.323 (inactive); in test [6], 0.00844 (inactive). For the same compound, in test [5], the NADPH fluorescence slope was -8.4e-07 (inactive).

Consider `CCOc1ccc2[nH]c(=O)c(CN(CCOC)C(=O)N3CCOCC3)cc2c1`, for which the cell count in test [1] was determined as 373. The inhibition in test [1] is 2.4% (inactive); in test [3], -3.2% (inactive); in test [7], 3.22% (inactive); in test [8], 12.3% (inactive). Further, in test [2], the inhibition of aggregation was -4% (inactive). The nuclei count in test [2] turned out to be 90.4%; in test [3], 99.9%. Also, the fluorescence slope in test [4] was -0.395 (inactive); in test [6], 0.0064 (inactive). Besides, the NADPH fluorescence slope in test [5] is 3.3e-05 (inactive).

Take `C/C(NC1CCCC1)=C(/C#N)C(N)=O`: in test [1], the cell count was 396. The inhibition was -23.5% (inactive) in test [1], -38.9% (inactive) in test [3], 16.9% (inactive) in test [7] and 22.8% (inactive) in test [8]. Also, the inhibition of aggregation in test [2] was -0.6% (inactive). The nuclei count in test [2] is 108%; in test [3], 144%. In addition, the fluorescence slope is -0.583 (inactive) in test [4] and 0.00436 (inactive) in test [6]. For the same compound, the NADPH fluorescence slope in test [5] is -2.4e-05 (inactive).

Regarding `O=C(C1CCN(S(=O)(=O)Cc2ccccc2)CC1)N1CCN(c2ncccn2)CC1`, the cell count in test [1] was 354. In addition, the inhibition in test [1] was -9.2% (inactive); in test [3], 34.3% (inactive); in test [7], -3.88% (inactive); in test [8] it was -4.47% (inactive). In addition, the inhibition of aggregation in test [2] was 0.1% (inactive). In addition, the figures for the nuclei count in test [2] and in test [3] were 67% and 96.8%, respectively. Further, the figures for the fluorescence slope in test [4] and in test [6] were -0.431 (inactive) and 0.00525 (inactive), respectively. For the same compound, in test [5], the NADPH fluorescence slope was -0.000431 (inactive).
